These results are taken from ChEMBL document CHEMBL2086336, “Small molecule suppression of carbapenem resistance in NDM-1 producing Klebsiella pneumoniae” (ACS Med Chem Lett, 2012).

The structures appear in SMILES notation. Activity calls are given as the source filed them.

Data set [1] concerns Klebsiella pneumoniae. Put plainly: Antibacterial activity against Klebsiella pneumoniae BAA 2146 expressing NDM-1 after 16 hrs by broth microdilution technique. In kind it is functional. The following applies: BAA 2146, 16 h. The essentials: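 MIC of the 2-AI compound alone, determined by modified broth microdilution in cation-adjusted Mueller Hinton broth (CAMHB).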
For orientation: Dilution methods test growth across graded concentrations, often in twofold steps.

The test system of data set [2] is Klebsiella pneumoniae. Put plainly: Potentiation of meropenem antibacterial activity against Klebsiella pneumoniae BAA 2146 expressing NDM-1 assessed as reduction in meropenem MIC at 30 uM after 16 hrs by broth microdilution technique. Format: functional. In a few lines: (§1)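 Modified broth microdilution: imipenem or meropenem MIC measured in CAMHB supplemented with a fixed concentration of the 2-AI compound. Fold reduction is taken against the carbapenem MIC without compound.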

For data set [3], the system named is Klebsiella pneumoniae. Put plainly: Potentiation of imipenem antibacterial activity against Klebsiella pneumoniae BAA 2146 expressing NDM-1 assessed as reduction in imipenem MIC at 30 uM after 16 hrs by broth microdilution technique. Format: functional. The essentials: as §1
Data set [4] has as its system Klebsiella pneumoniae. Put plainly: Potentiation of meropenem antibacterial activity against Klebsiella pneumoniae BAA 2146 expressing NDM-1 assessed as reduction in meropenem MIC at 50 uM after 16 hrs by broth microdilution technique. In kind it is functional, organism-based. The essentials:
as §1

Data set [5] relates to Klebsiella pneumoniae. Put plainly: Potentiation of imipenem antibacterial activity against Klebsiella pneumoniae BAA 2146 expressing NDM-1 assessed as reduction in imipenem MIC at 50 uM after 16 hrs by broth microdilution technique. Format: functional. The essentials: as §1
For data set [6], the system named is Klebsiella pneumoniae. Put plainly: Antibacterial activity against Klebsiella pneumoniae BAA 2146 expressing NDM-1 assessed as intact to permeabilized cell membrane ratio at 30 uM after 1 hr by SYTO9/PI-based fluorimetry relative to control. Format: functional. The essentials: (§2)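 Membrane damage was measured by Baclight assay after 1 h exposure of the NDM-1 strain to compound. The intact/permeabilized membrane ratio is expressed as % of DMSO-only treated control bacteria.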

Data set [7] deals with Klebsiella pneumoniae. Put plainly: Potentiation of imipenem antibacterial activity against Klebsiella pneumoniae BAA 2146 expressing NDM-1 assessed as reduction in imipenem MIC at 40 uM after 16 hrs by broth microdilution technique. In kind it is functional.
Data set [8] has as its system Klebsiella pneumoniae. Put plainly: Potentiation of imipenem antibacterial activity against Klebsiella pneumoniae BAA 2146 expressing NDM-1 assessed as increase in log reduction in CFU of imipenem at 30 uM at 4 to 16 hrs relative to control. In kind it is functional, organism-based. The essentials: (§3)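 Time-kill: cultures grown in CAMHB with imipenem (2–32 μg/mL) with or without 30 μM compound. Bacteria were plated at time points up to 16 h and viable CFU enumerated. Log reduction in CFU/mL is relative to untreated control; ≥2 log₁₀ drop versus antibiotic alone counted as synergy.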

The nature of data set [9]: Hemolytic activity against defibrinated sheep blood after 1 hr by UV-spectrophotometry. In kind it is ADME, tissue-based, Ovis aries. The following applies: read-out: HD50. In a few lines:
(§4)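 Hemolysis was tested on mechanically defibrinated sheep blood. Lysis is expressed relative to a positive control. HD₅₀ is the concentration lysing 50% of cells versus that control.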

Data set [10] deals with Klebsiella pneumoniae. Put plainly: Potentiation of imipenem antibacterial activity against Klebsiella pneumoniae BAA 2146 expressing NDM-1 assessed as decreased regrowth at 30 uM at 4 to 16 hrs relative to control. Format: functional, organism-based. The essentials:
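Time-kill: K. pneumoniae BAA-2146 (NDM-1) grown in CAMHB with imipenem (2, 8 or 32 μg/mL in figure; 16 and 4 μg/mL also reported) with or without additive at 30 μM. Viable CFU counted by plating at time points up to 16 h; log reduction in CFU/mL versus untreated control. Synergy defined as ≥2 log10 CFU decrease versus antibiotic alone.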

For data set [11], the system named is Klebsiella pneumoniae. Put plainly: Potentiation of cefotaxime antibacterial activity against Klebsiella pneumoniae ATCC 700603 expressing extended spectrum beta-lactamase assessed as reduction in cefotaxime MIC at 30 uM after 16 hrs by broth microdilution technique. In kind it is functional. In a few lines: (§5)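 Modified broth microdilution in cation-adjusted Mueller Hinton broth. The adjuvant's own MIC is measured first in CAMHB. Antibiotic MICs (imipenem/meropenem, or cefotaxime for the ESBL strain) are then determined in CAMHB supplemented with the 2-aminoimidazole at a fixed concentration of ≤30% of its own MIC. Reduction is reported as fold change versus the antibiotic MIC without adjuvant.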

Data set [12] deals with Klebsiella pneumoniae. Put plainly: Antibacterial activity against Klebsiella pneumoniae BAA 2146 expressing NDM-1 assessed as reduction in CFU at 30 uM after 16 hrs relative to control. Format: functional, organism-based. The essentials:
as §3

The test system of data set [13] is Klebsiella pneumoniae. Put plainly: Potentiation of imipenem antibacterial activity against Klebsiella pneumoniae BAA 1705 expressing KPC-2 assessed as reduction in imipenem MIC at 30 uM after 16 hrs by broth microdilution technique. In kind it is functional. In a few lines: as §5
Data set [14] in a line: Hemolytic activity against defibrinated sheep blood at 30 uM after 1 hr by UV-spectrophotometry relative to control. In kind it is ADME, tissue-based, Ovis aries. The following applies: read-out: Activity. In a few lines: as §4
For data set [15], the system named is Klebsiella pneumoniae. Put plainly: Potentiation of carbapenem antibacterial activity against Klebsiella pneumoniae BAA 2146 expressing NDM-1 assessed as reduction in carbapenem MIC at 50 uM after 16 hrs by broth microdilution technique. In kind it is functional. In a few lines:
as §5

For data set [16], the system named is Klebsiella pneumoniae. Put plainly: Antibacterial activity against Klebsiella pneumoniae BAA 2146 expressing NDM-1 assessed as intact to permeabilized cell membrane ratio at 50 uM after 1 hr by SYTO9/PI-based fluorimetry relative to control. Format: functional. The essentials:
as §2

Regarding `CCCCc1ccc(-c2c[nH]c(N)n2)cc1.Cl`, the MIC (as a rule, the lowest concentration that inhibits growth of the organism) with Klebsiella pneumoniae [1] worked out at 200 µM.
`CCCCCCc1ccc(-c2nc(N)[nH]c2CCC)cc1.Cl` returned an MIC in the data set on Klebsiella pneumoniae [1] of 100 µM.
For `CCCCCCc1ccc(-c2nc(N)[nH]c2C)cc1.Cl`, the “fold change (FC)” value in the data set on Klebsiella pneumoniae [2] and with Klebsiella pneumoniae [3] was 8 in each case. For the same molecule, in the data set with Klebsiella pneumoniae [1], the MIC was 100 µM.
For the molecule `CCCCCCc1ccc(-c2nc(N)[nH]c2-c2ccccc2)cc1.Cl`, the result in the data set on Klebsiella pneumoniae [4] and in the data set on Klebsiella pneumoniae [5] was inactive. Besides, the MIC in the data set with Klebsiella pneumoniae [1] was greater than 200 µM.
Take `CCCCCCc1ccc(-c2c[nH]c(N)n2)cc1.Cl`: the Activity in the data set with Klebsiella pneumoniae [6] is on record as 8.5%. Moreover, the “fold change (FC)” value in the data set on Klebsiella pneumoniae [2] is 16; in the data set on Klebsiella pneumoniae [5], 256; in the data set on Klebsiella pneumoniae [7] it was 64; in the data set with Klebsiella pneumoniae [3] it was 16; in the data set on Klebsiella pneumoniae [11] it was 8; in the data set with Klebsiella pneumoniae [13], 16. The outcome in the data set on Klebsiella pneumoniae [8] and in the data set on Klebsiella pneumoniae [10] was Active. Besides, the HC50 at 1 h in [9] was greater than 500 µM. In the data set on Klebsiella pneumoniae [1], the MIC is 100 µM. In addition, the outcome in the data set with Klebsiella pneumoniae [12] was inactive. Besides, the hemolysis at 1 h, 30 µM in data set [14] was 2.5%.
On to `CCCCCCCc1ccc(-c2c[nH]c(N)n2)cc1.Cl`, for which the “fold change (FC)” value in the data set with Klebsiella pneumoniae [15] came out at 2. Moreover, in the data set on Klebsiella pneumoniae [16], the Activity amounted to 21.2%. The molecule further came in with an MIC in the data set with Klebsiella pneumoniae [1] of 200 µM.
Consider `CCCCCCc1ccc(-c2nc(N)[nH]c2Cc2ccccc2)cc1.Cl`, for which the result in the data set on Klebsiella pneumoniae [4] and in the data set on Klebsiella pneumoniae [5] was inactive. Moreover, the MIC in the data set with Klebsiella pneumoniae [1] is greater than 200 µM.
With `Cl.Nc1nc(-c2ccc(-c3ccccc3)cc2)c[nH]1`, the MIC in the data set on Klebsiella pneumoniae [1] is greater than 200 µM.
Regarding `CCCCCCc1ccc(-c2nc(N)[nH]c2-c2ccc3ccccc3c2)cc1.Cl`, the result with Klebsiella pneumoniae [4] and in the data set with Klebsiella pneumoniae [5] was inactive. In the data set with Klebsiella pneumoniae [1], this molecule came in with an MIC greater than 200 µM.
In the case of `CCCCCCc1ccc(-c2nc(N)[nH]c2CCCCCC)cc1.Cl`, in the data set on Klebsiella pneumoniae [6], the Activity came to 8.13%. Also, the “fold change (FC)” value with Klebsiella pneumoniae [2] was 2. This molecule had an MIC with Klebsiella pneumoniae [1] greater than 200 µM. In the data set on Klebsiella pneumoniae [3] (50 uM, in the assay text read “at 50 uM” for “at 30 uM”), the result was inactive.
Take `CC(C)(C)c1ccc(-c2c[nH]c(N)n2)cc1.Cl`: in the data set with Klebsiella pneumoniae [1], the minimal inhibitory concentration (MIC) turned out to be 200 µM.
On to `CCCCCCc1ccc(-c2nc(N)[nH]c2CC(C)C)cc1.Cl`, for which the outcome in the data set on Klebsiella pneumoniae [4] and in the data set on Klebsiella pneumoniae [5] was inactive. In addition, the MIC with Klebsiella pneumoniae [1] was found to be 200 µM.
Regarding `CCCCCc1ccc(-c2c[nH]c(N)n2)cc1.Cl`, the minimal inhibitory concentration (MIC) in the data set with Klebsiella pneumoniae [1] came out at 100 µM.
